In ChEMBL document CHEMBL4699489, “Optimized Opioid-Neurotensin Multitarget Peptides: From Design to Structure-Activity Relationship Studies” (J Med Chem, 2020):
Numbered stars: 1 amine (or outer) side, 2 acyl side, 3 side chain; on linkers, the order of the positions; unused ones are H or OH. Square brackets hold non-standard residues; d marks the D form. Peptide text beside a SMILES is read from it. X1 = O=C1[C@@H](N[*:1])Cc2ccccc2CN1CCC(=O)[*:2]; X2 = O=C([C@@H]1Cc2cc(O)ccc2CN1[*:1])[*:2]; Dmt = Cc1cc(O)cc(C)c1C[C@H](N)C(=O)O; mTyr = N[C@@H](Cc1cccc(O)c1)C(=O)O; Tle = CC(C)(C)[C@H](N)C(=O)O; β3hK = NCCCC[C@H](N)CC(=O)O

Key:
[1] = target: Neurotensin receptor type 2 (Homo sapiens, UniProt O95665); assay: Displacement of [125I]-neurotensin from human recombinant NTS2 stably expressed in human 1321N1 cell membranes incubated for 60 mins by gamma counter method
[2] = target: T1, Neurotensin receptor type 1 (Homo sapiens, UniProt P30989); assay: Displacement of [125I]-neurotensin from human recombinant NTS1 stably expressed in CHO-K1 cell membranes incubated for 60 mins by gamma counter method
[3] = target: T2, Mu-type opioid receptor (Homo sapiens, UniProt P35372); assay: Agonist activity at human MOR expressed in human U2OS cells assessed as increase in beta arrestin2 recruitment incubated for 90 mins by pathhunter beta-arrestin assay; assay type: cell-based
Procedure, shortened: (§1)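 U2OS cells stably coexpressing hMOR and enzyme acceptor-tagged β-arrestin-2, seeded at 5000 cells/well and kept 24 h at 37 °C. Graded peptide concentrations in PBS added for 90 min at 37 °C, then detection mix for 60 min at room temperature. Chemiluminescence read-out. EC50 and Emax (relative to DAMGO) by nonlinear regression. Duplicate, three independent experiments.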

[4] = target: T3, Kappa-type opioid receptor (Homo sapiens, UniProt P41145); assay: Agonist activity at human KOR stably expressed in CHO cell membranes assessed as stimulation of [35S]-GTPgammaS binding incubated for 1 hr by liquid scintillation counting assay; assay type: functional
Procedure, shortened: (§2)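 Membranes from CHO cells stably expressing hMOR, hDOR or hKOR, prepared in 20 mM HEPES, 10 mM MgCl2, 100 mM NaCl, pH 7.4. Membranes (5–10 μg) incubated with 0.05 nM [35S]GTPγS, 10 μM GDP and graded peptide concentrations, 60 min at 25 °C. Nonspecific binding with 10 μM GTPγS, basal without ligand. GF/B filtration, scintillation counting. EC50 and Emax by nonlinear regression; Emax relative to DAMGO, DPDPE or U69,593. Duplicate, three independent experiments.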

[5] = target: T2, Mu-type opioid receptor; assay: Agonist activity at human MOR stably expressed in CHO cell membranes assessed as stimulation of [35S]-GTPgammaS binding incubated for 1 hr by liquid scintillation counting assay; assay type: functional; procedure, shortened: as §2
[6] = target: T3, Kappa-type opioid receptor; assay: Displacement of [3H]-U69593 from recombinant human kappa opioid receptor expressed in CHO cell membrane incubated for 60 mins by liquid scintillation counting method; assay type: cell membranes
Procedure, shortened: (§3)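 Membranes from CHO-hMOR, -hDOR or -hKOR cells, homogenized and washed in 50 mM Tris-HCl pH 7.4. Membranes (15–20 μg) incubated with [3H]DAMGO (MOR), [3H]diprenorphine (DOR) or [3H]U69,593 (KOR) plus graded peptide, 60 min at 25 °C. Nonspecific binding with 1–10 μM of the unlabelled ligand. GF/C filtration, scintillation counting. Ki by Cheng–Prusoff. Duplicate, three independent experiments.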

[7] = target: T2, Mu-type opioid receptor; assay: Displacement of [3H]-DAMGO from recombinant human mu opioid receptor expressed in CHO cell membrane incubated for 60 mins by liquid scintillation counting method; assay type: cell membranes; procedure, shortened: as §3
[8] = target: T4, Delta-type opioid receptor (Homo sapiens, UniProt P41143); assay: Agonist activity at human DOR stably expressed in CHO cell membranes assessed as stimulation of [35S]-GTPgammaS binding incubated for 1 hr by liquid scintillation counting assay; assay type: functional; procedure, shortened: as §2
[9] = target: T2, Mu-type opioid receptor; assay: Agonist activity at human MOR expressed in human U2OS cells assessed as increase in beta arrestin2 recruitment incubated for 90 mins by pathhunter beta-arrestin assay relative to DAMGO; assay type: cell-based; conditions: filed as partial agonist; procedure, shortened: as §1
[10] = target: T4, Delta-type opioid receptor; assay: Agonist activity at human DOR stably expressed in CHO cell membranes assessed as stimulation of [35S]-GTPgammaS binding incubated for 1 hr by liquid scintillation counting assay relative to DPDPE; assay type: functional; conditions: filed as agonist, time 60.0 min; procedure, shortened: as §2
[11] = target: T2, Mu-type opioid receptor; assay: Agonist activity at human MOR expressed in CHO cell membranes assessed as stimulation of [35S]-GTPgammaS binding incubated for 1 hr by liquid scintillation counting assay relative to DAMGO; assay type: functional; conditions: filed as agonist, time 60.0 min; procedure, shortened: as §2
[12] = target: T4, Delta-type opioid receptor; assay: Displacement of [3H]-Diprenorphine from recombinant human delta opioid receptor expressed in CHO cell membrane incubated for 60 mins by liquid scintillation counting method; assay type: cell membranes; procedure, shortened: as §3
[13] = target: T1, Neurotensin receptor type 1; assay: Agonist activity at human NTS1 expressed in HEK293 cells co-expressing Galphaq/RlucII/GFP10-Ggamma1/Gbeta1 assessed as increase in Galphaq activation incubated for 10 mins in presence of coelenterazine 400A by BRET assay; assay type: cell-based
[14] = target: T1, Neurotensin receptor type 1; assay: Agonist activity at human NTS1 expressed in HEK293 cells co-expressing Galphaq/RlucII/GFP10-Ggamma1/Gbeta1 assessed as increase in Gq activation incubated for 10 mins in presence of coelenterazine 400A by BRET assay relative to NT (8-13); assay type: cell-based
[15] = target: T3, Kappa-type opioid receptor; assay: Agonist activity at human KOR stably expressed in CHO cell membranes assessed as stimulation of [35S]-GTPgammaS binding incubated for 1 hr by liquid scintillation counting assay relative to U69593; assay type: functional; conditions: time 60.0 min; procedure, shortened: as §2
[16] = target: T2, Mu-type opioid receptor; assay: Potency index, ratio of PK20 Ki to test compound Ki for displacement of [3H]-DAMGO from recombinant human mu opioid receptor expressed in CHO cell membranes

T3 sequence (P41145 whole entry): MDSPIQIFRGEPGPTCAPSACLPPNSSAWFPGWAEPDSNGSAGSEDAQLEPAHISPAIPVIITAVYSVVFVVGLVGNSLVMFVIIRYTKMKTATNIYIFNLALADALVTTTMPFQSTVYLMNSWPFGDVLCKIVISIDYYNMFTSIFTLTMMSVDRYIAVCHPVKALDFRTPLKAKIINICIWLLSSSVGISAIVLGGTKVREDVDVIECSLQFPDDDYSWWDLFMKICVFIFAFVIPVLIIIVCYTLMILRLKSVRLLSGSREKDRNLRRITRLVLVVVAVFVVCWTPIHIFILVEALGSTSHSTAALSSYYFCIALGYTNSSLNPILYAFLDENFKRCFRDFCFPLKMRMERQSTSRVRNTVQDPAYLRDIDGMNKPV
T1 sequence (P30989 whole entry): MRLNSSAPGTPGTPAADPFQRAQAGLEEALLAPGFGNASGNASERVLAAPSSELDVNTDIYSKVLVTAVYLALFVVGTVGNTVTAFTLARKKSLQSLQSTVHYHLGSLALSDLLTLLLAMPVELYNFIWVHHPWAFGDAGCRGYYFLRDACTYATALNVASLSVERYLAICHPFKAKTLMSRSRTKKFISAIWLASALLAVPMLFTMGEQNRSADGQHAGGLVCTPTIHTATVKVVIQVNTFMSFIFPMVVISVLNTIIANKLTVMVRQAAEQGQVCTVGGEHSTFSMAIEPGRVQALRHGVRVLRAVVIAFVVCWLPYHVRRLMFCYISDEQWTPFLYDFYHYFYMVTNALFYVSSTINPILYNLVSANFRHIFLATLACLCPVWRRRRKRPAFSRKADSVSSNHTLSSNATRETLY
T2 sequence (P35372 whole entry): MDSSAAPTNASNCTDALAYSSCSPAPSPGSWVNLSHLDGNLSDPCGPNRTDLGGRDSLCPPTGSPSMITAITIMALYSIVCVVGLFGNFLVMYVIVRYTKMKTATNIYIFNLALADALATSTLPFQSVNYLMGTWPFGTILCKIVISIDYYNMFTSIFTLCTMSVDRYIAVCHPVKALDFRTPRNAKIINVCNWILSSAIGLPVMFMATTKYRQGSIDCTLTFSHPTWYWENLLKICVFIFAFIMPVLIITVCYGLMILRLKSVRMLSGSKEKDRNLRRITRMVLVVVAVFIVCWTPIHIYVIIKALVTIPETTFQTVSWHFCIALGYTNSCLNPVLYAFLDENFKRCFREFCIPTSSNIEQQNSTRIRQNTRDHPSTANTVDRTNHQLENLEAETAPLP
T4 sequence (P41143 whole entry): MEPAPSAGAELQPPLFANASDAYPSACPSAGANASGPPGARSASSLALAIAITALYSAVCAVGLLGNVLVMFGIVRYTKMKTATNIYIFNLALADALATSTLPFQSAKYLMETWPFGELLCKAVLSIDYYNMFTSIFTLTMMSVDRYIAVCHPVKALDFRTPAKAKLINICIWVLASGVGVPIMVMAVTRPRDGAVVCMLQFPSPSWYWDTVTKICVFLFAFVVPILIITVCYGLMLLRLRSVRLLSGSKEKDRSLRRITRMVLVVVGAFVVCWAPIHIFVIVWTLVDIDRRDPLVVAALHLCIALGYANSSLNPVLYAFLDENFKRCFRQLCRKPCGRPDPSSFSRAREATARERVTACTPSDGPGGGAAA
Chain of Neurotensin receptor type 2 (O95665 whole entry): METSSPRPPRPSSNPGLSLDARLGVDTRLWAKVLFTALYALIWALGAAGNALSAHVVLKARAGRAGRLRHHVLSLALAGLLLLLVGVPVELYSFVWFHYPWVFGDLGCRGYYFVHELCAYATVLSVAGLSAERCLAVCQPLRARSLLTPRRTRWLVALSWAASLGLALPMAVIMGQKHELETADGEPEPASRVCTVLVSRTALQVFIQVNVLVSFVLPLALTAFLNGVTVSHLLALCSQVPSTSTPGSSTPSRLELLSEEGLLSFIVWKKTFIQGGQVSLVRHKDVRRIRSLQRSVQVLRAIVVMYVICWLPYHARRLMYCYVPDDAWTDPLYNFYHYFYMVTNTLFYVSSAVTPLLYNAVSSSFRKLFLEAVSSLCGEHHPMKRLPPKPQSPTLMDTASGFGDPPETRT

SMILES	Ki [1] [nM]	Ki [2] [nM]	EC50 [3] [nM]	EC50 [4] [nM]	EC50 [5] [nM]	Ki [6] [nM]	Ki [7] [nM]	EC50 [8] [nM]	Emax [9] [%]	Emax [10] [%]	Emax [11] [%]	Ki [12] [nM]	EC50 [13] [nM]	Emax [14] [%]	Emax [15] [%]	Ratio Ki [16]
Cc1cc(O)cc(C)c1C[C@H](NC(=O)[C@@H]1CCCN1C(=O)[C@H](CCCNC(=N)N)NC(=O)[C@@H](N)CCCNC(=N)N)C(=O)N[C@H](C(=O)N[C@@H](CC(C)C)C(=O)O)C(C)(C)C	3	13.4														
CC(C)C[C@H](NC(=O)[C@@H](NC(=O)[C@@H]1Cc2cc(O)ccc2CN1C(=O)[C@@H]1CCCN1C(=O)[C@H](CCCNC(=N)N)NC(=O)[C@@H](N)CCCNC(=N)N)C(C)(C)C)C(=O)O (H-RRP[X2][Tle]L-OH)	132	6680														
Cc1cc(O)cc(C)c1C[C@H](NC(=O)[C@@H]1CCCN1C(=O)[C@H](CCCNC(=N)N)NC(=O)[C@H](CCCNC(=N)N)NC(=O)CCN1Cc2ccccc2C[C@H](NC(=O)[C@@H](CCCNC(=N)N)NC(=O)[C@@H](N)Cc2c(C)cc(O)cc2C)C1=O)C(=O)N[C@H](C(=O)N[C@@H](CC(C)C)C(=O)O)C(C)(C)C (H-[Dmt][dR][X1]RRP[Dmt][Tle]L-OH)	0.03	0.78	1140	415	9.12	102	1.11	313	79	91	96	159	1.3	101	37	2
Cc1cc(O)cc(C)c1C[C@H](NC(=O)[C@@H]1CCCN1C(=O)[C@H](CCCCN)NC(=O)C[C@H](CCCCN)NC(=O)CCN1Cc2ccccc2C[C@H](NC(=O)[C@@H](CCCNC(=N)N)NC(=O)[C@@H](N)Cc2c(C)cc(O)cc2C)C1=O)C(=O)N[C@H](C(=O)N[C@@H](CC(C)C)C(=O)O)C(C)(C)C (H-[Dmt][dR][X1][β3hK]KP[Dmt][Tle]L-OH)	0.32	15	3040	239	65.4	208	7.12	248	69	97	97	48.6	1.8	112	36	2
Cc1cc(O)cc(C)c1C[C@H](N)C(=O)N[C@H](CCCNC(=N)N)C(=O)N[C@H]1Cc2ccccc2CN(CCC(=O)N[C@@H](CCCCN)C(=O)N[C@@H](CCCCN)C(=O)N2CCC[C@H]2C(=O)N2Cc3ccc(O)cc3C[C@H]2C(=O)N[C@H](C(=O)N[C@@H](CC(C)C)C(=O)O)C(C)(C)C)C1=O (H-[Dmt][dR][X1]KKP[X2][Tle]L-OH)	75	6830	2160	1560	45.6	150	6.24	842	66	91	94	209			20	2
Cc1cc(O)cc(C)c1C[C@H](N)C(=O)N[C@H](CCCNC(=N)N)C(=O)N[C@H]1Cc2ccccc2CN(CCC(=O)N[C@@H](CCCCN)C(=O)N[C@@H](CCCCN)C(=O)N2CCC[C@H]2C(=O)N[C@@H](Cc2cccc(O)c2)C(=O)N[C@H](C(=O)N[C@@H](CC(C)C)C(=O)O)C(C)(C)C)C1=O (H-[Dmt][dR][X1]KKP[mTyr][Tle]L-OH)	0.5	59	1270	401	27.4	70.9	3.99	452	66	90	87	200	15	90	30	2
Cc1cc(O)cc(C)c1C[C@H](N)C(=O)N[C@H](CCCNC(=N)N)C(=O)N[C@H]1Cc2ccccc2CN(CCC(=O)N[C@@H](CCCNC(=N)N)C(=O)N[C@@H](CCCNC(=N)N)C(=O)N2CCC[C@H]2C(=O)N[C@@H](Cc2ccc(O)cc2)C(=O)N[C@H](C(=O)N[C@@H](CC(C)C)C(=O)O)C(C)(C)C)C1=O (H-[Dmt][dR][X1]RRPY[Tle]L-OH)	0.09	0.43	1330	514	12.8	78.6	1.32	301	72	106	94	56.4	0.24	111	34	2
Cc1cc(O)cc(C)c1C[C@H](NC(=O)[C@@H]1CCCN1C(=O)[C@H](CCCCN)NC(=O)[C@H](CCCCN)NC(=O)CCN1Cc2ccccc2C[C@H](NC(=O)[C@@H](CCCNC(=N)N)NC(=O)[C@@H](N)Cc2c(C)cc(O)cc2C)C1=O)C(=O)N[C@H](C(=O)N[C@@H](CC(C)C)C(=O)O)C(C)(C)C (H-[Dmt][dR][X1]KKP[Dmt][Tle]L-OH)	0.16	13	1960	1570	48.7	138	7.15	898	62	60	95	276	3.9	109	22	2
Cc1cc(O)cc(C)c1C[C@H](NC(=O)[C@@H]1CCCN1C(=O)[C@H](CCCNC(=N)N)NC(=O)C[C@@H](N)CCCNC(=N)N)C(=O)N[C@H](C(=O)N[C@@H](CC(C)C)C(=O)O)C(C)(C)C	0.11	2.3														
Cc1cc(O)cc(C)c1C[C@H](N)C(=O)N[C@H](CCCNC(=N)N)C(=O)N[C@H]1Cc2ccccc2CN(CCC(=O)N[C@@H](CCCNC(=N)N)C(=O)N[C@@H](CCCNC(=N)N)C(=O)N2CCC[C@H]2C(=O)N[C@@H](Cc2cccc(O)c2)C(=O)N[C@H](C(=O)N[C@@H](CC(C)C)C(=O)O)C(C)(C)C)C1=O (H-[Dmt][dR][X1]RRP[mTyr][Tle]L-OH)	0.33	12.4	359	424	6.49	19.9	1.73	177	81	110	95	60.9	6.7	95	28	2
CC(C)C[C@H](NC(=O)[C@@H](NC(=O)[C@H](Cc1ccc(O)cc1)NC(=O)[C@@H]1CCCN1C(=O)[C@H](CCCNC(=N)N)NC(=O)[C@@H](N)CCCNC(=N)N)C(C)(C)C)C(=O)O														97		
CC(C)C[C@H](NC(=O)[C@@H](NC(=O)[C@H](Cc1cccc(O)c1)NC(=O)[C@@H]1CCCN1C(=O)[C@H](CCCNC(=N)N)NC(=O)[C@@H](N)CCCNC(=N)N)C(C)(C)C)C(=O)O	24	93														
Cc1cc(O)cc(C)c1C[C@H](N)C(=O)N[C@H](CCCNC(=N)N)C(=O)N[C@H]1Cc2ccccc2CN(CCC(=O)N[C@@H](CCCCN)C(=O)N[C@@H](CCCCN)C(=O)N2CCC[C@H]2C(=O)N[C@@H](Cc2ccc(O)cc2)C(=O)N[C@H](C(=O)N[C@@H](CC(C)C)C(=O)O)C(C)(C)C)C1=O (H-[Dmt][dR][X1]KKPY[Tle]L-OH)	0.29	2.3	2460	1650	64.6	201	4.89	1320	67	87	99	213	0.26	99	31	2
